For series [1], the system named is A-375. Put plainly: Induction of apoptosis in human A375 cells assessed as increase in intracellular H2O2 release at 10 uM after 4 hrs.
In series [2] the test system is A-375. Put plainly: Induction of apoptosis in human A375 cells assessed as caspase 3 activation at 10 uM after 24 hrs by Western blot analysis relative to control. The format is functional, cell-based. The method, boiled down:
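Lysates of A375 cells exposed 24 h to 10 µM agent; 40 µg protein per lane run on 10% SDS-PAGE and transferred to PVDF. Blocked in 5% skim milk in PBS-T, then probed with rabbit polyclonal anti-caspase-3 (p20 active form), with actin as loading control. HRP secondary and chemiluminescence detection; band amounts quantified by densitometry.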

Series [3] relates to A-375. Nature of the series: Cell cycle arrest in human A375 cells assessed as accumulation at G1 phase at 10 uM after 24 hrs by flow cytometry. The format is functional. The method, boiled down:
(§1)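 A375 cells exposed 24 h to 10 µM agent, DMSO control. Harvested by trypsinization, washed in PBS, fixed in ice-cold 70% ethanol 30 min. RNase A 1 mg/mL (with trisodium citrate) at 37 °C 30 min. Stained with PI/citrate/Triton X-100 DNA solution 30 min at room temperature in the dark. DNA content of 10,000 events read by flow cytometry; phase percentages calculated.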

The test system of series [4] is A-375. Nature of the series: Induction of apoptosis in human A375 cells assessed as increase in intracellular H2O2 release at 10 uM after 4 hrs in presence of catalase.
Series [5] relates to A-375. Nature of the series: Induction of apoptosis in human A375 cells assessed as annexin V-FITC cells at 10 uM after 24 hrs by annexin V-FITC and PI staining. In kind it is functional. The method, boiled down:
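After 24 h at 10 µM, 10⁶ A375 cells per sample were stained with annexin V-FITC and PI at the same time and analysed by flow cytometry. Annexin V⁺/PI⁻ cells were scored as early apoptotic and annexin V⁺/PI⁺ cells as necrotic.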

In another series the test system is K562. Put plainly: Cytotoxicity against human K562 cells at 10 uM by MTS assay. The format is functional. The conditions noted are these: read-out: Survival. The method, boiled down: (§2)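 MTS proliferation assay. Cells were seeded at 2500 cells/well and incubated overnight, then exposed to compound at 10 µM for 24 h. MTS tetrazolium premixed with phenazine ethosulfate was then added and incubated 1–2 h at 37 °C. Absorbance was read at 490 nm against a 690 nm reference. Value reported is survival as % of control.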

Series [6] relates to A-375. Put plainly: Effect on intracellular ATP content in human A375 cells at 10 uM after 24 hrs by firefly luciferase luminescence relative to control. The format is functional. In outline: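 Intracellular ATP measured by firefly luciferin–luciferase bioluminescence (ATPlite kit). A375 cells treated 24 h with 10 µM agent, then lysed; debris removed by centrifugation and supernatant assayed. Relative ATP expressed as percentage of the 0 µM level.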

Series [7] deals with A-375. Nature of the series: Cytotoxicity against human A375 cells at 10 uM by MTS assay. The format is functional. As to conditions: read-out: Survival. In outline:
as §2

Series [8] relates to A-375. Nature of the series: Induction of apoptosis in human A375 cells assessed as disruption of mitochondrial membrane potential at 10 uM after 24 hrs of labeling with rhodamine 123-dye by flow cytometry. In kind it is functional, cell-based. In outline: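 Exponentially growing A375 cells treated 24 h at 10 µM, then trypsinized and pelleted. Resuspended in rhodamine 123 (10 µg/mL) for 30 min at room temperature, washed twice in PBS and read at once by flow cytometry (FL-1, 530/30 nm band pass).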

Series [9] has as its system A-375. Put plainly: Cell cycle arrest in human A375 cells assessed as accumulation at S phase at 10 uM after 24 hrs by flow cytometry. The format is functional. The method, boiled down:
as §1

Series [10] is described as follows: Cytotoxicity against human 293T cells at 10 uM by MTS assay. In kind it is cell-based, HEK-293T. As to conditions: read-out: Survival. The method, boiled down: as §2
For series [11], the system named is A-375. Put plainly: Cell cycle arrest in human A375 cells assessed as accumulation at G2/M phase at 10 uM after 24 hrs by flow cytometry. In kind it is functional. The method, boiled down: as §1

Activity calls are given as the source filed them. The calls are words filed in the database; no cut-off is given here.

In the case of `O=[N+]([O-])c1ccc(C(=S)Nc2ccc(C(F)(F)F)cc2)cc1`, the result in the series on A-375 [1], in the series with A-375 [2] and in the series with A-375 [8] was Active. Besides, the Activity was found to be 55.4% with A-375 [3]; 33% with A-375 [5]; 63.1% in the series with A-375 [6]; 17.1% with A-375 [9]; 27.6% in the series with A-375 [11]. Besides, the result in the series with A-375 [4] was inactive. Further, the figures for the viability at 10 µM (in the series with K562; in the series with A-375 [7]; in [10]) were 41.4%, 36.2% and 41.2%, respectively.

Regarding `O=C(Nc1ccc([N+](=O)[O-])cc1)c1ccc([N+](=O)[O-])cc1`, the figures for the viability at 10 µM (with K562; in the series on A-375 [7]; in series [10]) were 71.3%, 70.5% and 85.2%, respectively.

In the case of `O=C(Nc1ccc(Br)cc1)c1ccc([N+](=O)[O-])cc1`, the viability at 10 µM was 89.1% with K562, 81.1% in the series with A-375 [7] and 86.9% in series [10].

Regarding `O=[N+]([O-])c1ccc(NC(=S)c2ccc([N+](=O)[O-])cc2)cc1`, the result with A-375 [1], in the series on A-375 [2] and with A-375 [8] was Active. For the same compound, the Activity in the series with A-375 [3] turned out to be 59.9%; in the series with A-375 [5], 16.3%; with A-375 [6], 83.6%; in the series on A-375 [9], 11.3%; in the series on A-375 [11], 28.9%. Besides, the result with A-375 [4] was inactive. Besides, the viability at 10 µM came out at 47.9% with K562, 39.1% in the series on A-375 [7] and 44% in [10].

Take `O=[N+]([O-])c1ccc(C(=S)Nc2ccc(Br)cc2)cc1`: the outcome in the series on A-375 [1], in the series on A-375 [2] and in the series with A-375 [8] was Active. The Activity with A-375 [3] is listed as 58.4%; with A-375 [5], 7.5%; in the series with A-375 [6] it was 66.1%; in the series with A-375 [9], 12.7%; in the series with A-375 [11], 29%. Further, the result in the series with A-375 [4] was inactive. For the same compound, the values for the viability at 10 µM (with K562; in the series on A-375 [7]; in series [10]) were 42.9%, 43% and 48.4%, respectively.

Consider `O=C(Nc1ccc(C(F)(F)F)cc1)c1ccc([N+](=O)[O-])cc1`, for which the viability at 10 µM came to 81.3% in the series with K562, 87.2% in the series with A-375 [7] and 87.7% in [10].

The values above are taken from ChEMBL document CHEMBL1149903, “Synthesis and biological evaluation of thiobenzanilides as anticancer agents” (Bioorg Med Chem, 2008).
